In brackets after ≈: the same amount, converted by molar mass.

What all share (format): functional
The subject of test [1] is Human alphaherpesvirus 1. The test can be described thus: Minimum inhibitory concentration (MIC) required to reduce HSV-1 strain (F) induced cytopathogenicity in primary rabbit kidney cell cultures. The method, boiled down:
(§1)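 Primary rabbit kidney cell cultures were infected with virus and treated with compound. The MIC is the concentration that reduces virus-induced cytopathogenicity by 50%. Cytotoxicity was scored as microscopically visible alteration of normal cell morphology, with 400 μg/mL the highest concentration tested.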
On the technique in general: Damage to the host cells serves as the signal in cytopathic effect assays.

Test [2] relates to L1210. The test can be described thus: Minimum inhibitory concentration (MIC) required to inhibit proliferation of murine leukemia L1210 (wild type). The settings on record: Mus musculus. In a few lines:
(§2)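 Cell proliferation assay. Cultures were exposed to compound during their linear growth phase, and growth was monitored. The MIC is the concentration that inhibits cell proliferation by 50%.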

For test [3], the system named is Human alphaherpesvirus 2. The test can be described thus: Minimum inhibitory concentration (MIC) required to reduce HSV-2 strain (Lyons) induced cytopathogenicity in primary rabbit kidney cell cultures. The method, boiled down:
as §1

For test [4], the system named is Human alphaherpesvirus 2. The test can be described thus: Minimum inhibitory concentration (MIC) required to reduce HSV-2 strain G induced cytopathogenicity in primary rabbit kidney cell cultures. The method, boiled down:
as §1

The subject of test [5] is Human alphaherpesvirus 1. Kind of test: Minimum inhibitory concentration (MIC) required to reduce thymidine kinase deficient HSV-1 induced cytopathogenicity in primary rabbit kidney cell cultures. In a few lines:
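The virus was a dThd kinase-deficient mutant of HSV-1 strain B2006, passaged several times in primary rabbit kidney cells. The MIC is the concentration that reduces cytopathogenicity by 50% in primary rabbit kidney cell cultures. Cytotoxicity was scored by microscopic cell morphology, up to 400 μg/mL.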

Test [6] relates to L1210. The test can be described thus: Minimum inhibitory concentration (MIC) required to inhibit proliferation of murine leukemia L1210 (TK-). The settings on record: Mus musculus. The method, boiled down:
as §2

The species named for test [7] is Rattus norvegicus. Kind of test: Minimum inhibitory concentration (MIC) required to inhibit proliferation of Novikoff rat hepatoma. The method, boiled down:
as §2

The subject of test [8] is Vesicular stomatitis virus. The test can be described thus: Minimum inhibitory concentration (MIC) required to reduce vesicular stomatis virus induced cytopathogenicity in primary rabbit kidney cell cultures. In a few lines:
as §1

Test [9] deals with Human alphaherpesvirus 1. The test can be described thus: Minimum inhibitory concentration (MIC) required to reduce HSV-1 strain McIntyre induced cytopathogenicity in primary rabbit kidney cell cultures. In a few lines:
as §1

The species named for test [10] is Homo sapiens. Kind of test: Minimum inhibitory concentration (MIC) required to inhibit proliferation of human lymphoblast Raji. In a few lines: as §2
The test system of test [11] is Human alphaherpesvirus 1. Kind of test: Minimum inhibitory concentration (MIC) required to reduce Herpes simplex virus (HSV-1) KOS strain induced cytopathogenicity in primary rabbit kidney cell cultures. In a few lines: as §1
The species entered for test [12] is Mus musculus. Kind of test: The survival rate was evaluated for its effect of systemic treatment on hairless (hr/hr) mice infected intracutaneously with HSV-1 (KOS) at percent concentration of 0.3.
The subject of test [13] is Mus musculus. Kind of test: The survival rate was evaluated for its effect of systemic treatment on NMRI mice infected intraperitoneally with HSV-1 (KOS) when administered perorally. In a few lines: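 Mice were infected intraperitoneally with HSV-1 (KOS). Compound was given at 100 mg/kg per day from day 0 to day 4 postinfection, as a 2 mg/mL suspension in water by gavage once daily. Survivors were counted at day 20 postinfection.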

The test system of test [14] is Mus musculus. The test can be described thus: The survival rate was evaluated for its effect of systemic treatment on NMRI mice infected intraperitoneally with HSV-1 (KOS) when administered intraperitoneally. The method, boiled down:
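Mice were infected intraperitoneally with HSV-1 (KOS). Compound was given at 100 mg/kg per day from day 0 to day 4 postinfection, intraperitoneally, at 1 mg/mL in physiological saline with 10% propylene glycol, twice daily. Survivors were counted at day 20 postinfection.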

Test [15] is filed under the species Mus musculus. Kind of test: The survival rate was evaluated for its effect of systemic treatment on hairless (hr/hr) mice infected intracutaneously with HSV-1 (KOS) at percent concentration of 1.
The species named for test [16] is Mus musculus. The test can be described thus: The survival rate was evaluated for its effect of systemic treatment on hairless (hr/hr) mice infected intracutaneously with HSV-1 (KOS) at percent concentration of 3.

Consider `O=c1[nH]c(=O)n(C2CC(O)C(CO)C2)cc1/C=C/I` (stereo not drawn), for which the MIC50 was 0.1 µg/mL (≈ 0.264 µM) in test [1]; above 200 µg/mL in test [2]; 7 µg/mL (≈ 18.5 µM) in test [3]; 2 µg/mL (≈ 5.29 µM) in test [4]; above 400 µg/mL in test [5]; above 200 µg/mL in [6]. Further, the MIC50 in [7] is above 200 µg/mL; in test [8] it was above 400 µg/mL; in test [9] it was 0.07 µg/mL (≈ 0.185 µM); in [10], above 200 µg/mL; in [11], 0.07 µg/mL (≈ 0.185 µM).
For the molecule `Nc1nc(=O)n(C2CC(O)C(CO)C2)cc1/C=C/Br` (stereo not drawn), the MIC50 in [1] is 0.1 µg/mL (≈ 0.303 µM); in test [3], 20 µg/mL (≈ 60.6 µM); in test [4], 20 µg/mL (≈ 60.6 µM); in [5], above 400 µg/mL; in test [8], above 400 µg/mL; in test [9], 0.2 µg/mL (≈ 0.606 µM). The molecule further gave an MIC50 in test [11] of 0.2 µg/mL (≈ 0.606 µM).
With `O=c1[nH]c(=O)n([C@H]2C[C@H](O)[C@@H](CO)O2)cc1/C=C/I`, the MIC50 was 0.02 µg/mL (≈ 0.0526 µM) in test [1]; 16.3 µg/mL (≈ 42.9 µM) in [2]; 2 µg/mL (≈ 5.26 µM) in test [3]; 2 µg/mL (≈ 5.26 µM) in test [4]; above 10 µg/mL in test [5]; 5.1 µg/mL (≈ 13.4 µM) in test [6]. The MIC50 was 4.6 µg/mL (≈ 12.1 µM) in test [7]; above 400 µg/mL in [8]; 0.02 µg/mL (≈ 0.0526 µM) in test [9]; 21.1 µg/mL (≈ 55.5 µM) in [10]; 0.007 µg/mL (≈ 0.0184 µM) in test [11].
As to `O=c1[nH]c(=O)n([C@@H]2C[C@H](CO)[C@@H](O)C2)cc1I`, the MIC50 in test [1] was 0.2 µg/mL (≈ 0.568 µM); in test [2], above 200 µg/mL; in [3], 20 µg/mL (≈ 56.8 µM); in [4] it was 40 µg/mL (≈ 114 µM); in test [5], above 400 µg/mL; in [6], above 200 µg/mL. For the same molecule, the MIC50 in test [7] was 22.8 µg/mL (≈ 64.7 µM); in test [8], above 400 µg/mL; in test [9], 0.2 µg/mL (≈ 0.568 µM); in test [10], above 200 µg/mL; in test [11], 0.2 µg/mL (≈ 0.568 µM).
On to `NC1NC(=O)N([C@H]2C[C@H](O)[C@@H](CO)O2)C=C1/C=C/Br` (stereo partly drawn), for which the MIC50 is 0.07 µg/mL (≈ 0.209 µM) in test [1]; 9 µg/mL (≈ 26.9 µM) in test [3]; 7 µg/mL (≈ 20.9 µM) in [4]; above 400 µg/mL in test [8]; 0.06 µg/mL (≈ 0.18 µM) in [9]; 0.07 µg/mL (≈ 0.209 µM) in [11].
Take `O=c1[nH]c(=O)n([C@H]2C[C@@H](CO)[C@H](O)C2)cc1/C=C/Br`: the MIC50 in test [1] was 0.07 µg/mL (≈ 0.211 µM); in test [2], above 200 µg/mL; in test [3] it was 7 µg/mL (≈ 21.1 µM); in test [4] it was 20 µg/mL (≈ 60.4 µM); in test [5], above 400 µg/mL; in [6] it was above 200 µg/mL. Besides, the MIC50 is above 200 µg/mL in [7]; above 400 µg/mL in test [8]; 0.04 µg/mL (≈ 0.121 µM) in test [9]; above 200 µg/mL in [10]; 0.07 µg/mL (≈ 0.211 µM) in [11]. Besides, the Survival rate in test [12] was 0; in [13], 0; in [14], 3; in [15] it was 0; in test [16], 2.
As to `O=c1[nH]c(=O)n([C@H]2C[C@H](O)[C@@H](CO)O2)cc1I` [IDOXURIDINE], the MIC50 is 0.2 µg/mL (≈ 0.565 µM) in test [1]; 35.6 µg/mL (≈ 101 µM) in test [2]; 0.2 µg/mL (≈ 0.565 µM) in [3]; 0.7 µg/mL (≈ 1.98 µM) in test [4]; above 400 µg/mL in test [5]; above 500 µg/mL in test [6]. Besides, the MIC50 was 5.5 µg/mL (≈ 15.5 µM) in test [7]; above 400 µg/mL in test [8]; 0.2 µg/mL (≈ 0.565 µM) in test [9]; 4.7 µg/mL (≈ 13.3 µM) in [10]; 0.2 µg/mL (≈ 0.565 µM) in [11].
